Hits are enriched below; roughly 3.5% of the tested compounds scored in any of these assays.
Wnt act: activators of Wnt/beta-catenin signaling; Wnt/beta-catenin reporter cell assay, activator, plate reader; activation, % at 9.35 µM; 300,000 tested, 1.2% active; AID 743398; in the data active means activation above about 30%, passing the limit was not always enough
Cneo AK release: causes C. neoformans cell lysis. lysis activity, % at 15 µM. adenylate kinase release luminescence, 4 h; normalised: neutral wells 0, clomiphene wells 100. 360,000 tested, 0.2% active. AID 651654;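 active means mean lysis activity across replicates of at least 80%, whatever share of replicates individually reach that level; inactive means mean lysis activity below 80%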
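Test system: log-phase Cryptococcus neoformans yeast cells. Input: 5 × 10^6 yeast cells/mL. Medium: fresh YPD growth medium. Doses: single dose. Incubation: static 4 h at 37 °C with compound, 1 h detection. Measured by: luminescent adenylate kinase detection reagent. Read-out: signal increase indicating cell lysis. Benchmarks: Clomiphene.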
esBAF inh: SWI/SNF esBAF complex inhibition. mouse ES cells, Bmi1-luciferase knock-in reporter, 24 h; 100% = twice the neutral-well signal. reporter increase, % at 12.5 µM. 350,000 tested, 2% active. AID 602393; in the data active means activation above about 40%;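 further: a rise in the Bmi1 reporter signal indicates esBAF inhibition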
ERAP1 HTS inh: blocks human ERAP1 aminopeptidase activity | recombinant ERAP1, Leu-AMC fluorescence, 60 min | AID 652197 | inhibition, % at 10.7 µM | Q9NZ08 | 340,000 tested, 0.15% active;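 active means mean replicate inhibition of at least 30%, or all replicates individually reaching that 30% level; inactive means mean below 30% and not every replicate reaching it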
Target sequence (Q9NZ08 whole entry, looked up): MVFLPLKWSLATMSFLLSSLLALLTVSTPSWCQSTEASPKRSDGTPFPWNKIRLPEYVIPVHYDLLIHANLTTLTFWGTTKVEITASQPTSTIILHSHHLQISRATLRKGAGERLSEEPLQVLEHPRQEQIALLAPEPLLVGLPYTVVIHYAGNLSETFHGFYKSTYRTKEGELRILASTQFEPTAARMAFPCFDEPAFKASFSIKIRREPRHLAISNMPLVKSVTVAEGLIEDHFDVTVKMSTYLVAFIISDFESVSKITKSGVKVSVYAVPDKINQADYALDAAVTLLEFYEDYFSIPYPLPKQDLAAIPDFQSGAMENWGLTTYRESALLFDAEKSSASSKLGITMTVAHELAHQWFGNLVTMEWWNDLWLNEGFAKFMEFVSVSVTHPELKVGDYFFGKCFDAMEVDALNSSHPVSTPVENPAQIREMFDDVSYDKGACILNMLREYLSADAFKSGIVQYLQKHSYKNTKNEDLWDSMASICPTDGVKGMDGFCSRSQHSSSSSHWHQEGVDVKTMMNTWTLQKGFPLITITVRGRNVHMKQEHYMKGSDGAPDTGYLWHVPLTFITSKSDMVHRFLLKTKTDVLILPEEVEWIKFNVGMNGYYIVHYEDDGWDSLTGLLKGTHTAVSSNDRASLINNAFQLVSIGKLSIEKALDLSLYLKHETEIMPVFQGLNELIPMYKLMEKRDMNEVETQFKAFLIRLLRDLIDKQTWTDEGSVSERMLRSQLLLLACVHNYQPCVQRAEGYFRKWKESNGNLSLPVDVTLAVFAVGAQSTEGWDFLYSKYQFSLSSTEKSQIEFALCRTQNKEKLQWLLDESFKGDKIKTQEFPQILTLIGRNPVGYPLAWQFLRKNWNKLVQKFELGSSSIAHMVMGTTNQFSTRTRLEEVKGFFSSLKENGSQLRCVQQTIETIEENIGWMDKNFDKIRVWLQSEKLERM
MITF act: activators of MITF-driven TRPM1 promoter activity in SK-MEL-5 cells | SK-MEL-5 TRPM1-promoter luciferase, 24 h; % of positive control, neutral wells = 0 | activation, % at 12.5 µM | 300,000 tested, 0.75% active | AID 588334;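 active means mean activation of at least 80% with every replicate also reaching 80%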
Env fusion inh: blocks HIV Env-driven cell-cell fusion. 360,000 tested, 1.1% active. inhibition, % at 12.3 µM. HeLa-JRFL Env/CEM21 cell fusion, luciferase;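 active means mean replicate inhibition score of at least 50 and every replicate individually at or above 50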
Of the large screens only hits and unclear results are named; the others gave an inactive call; [ ] = dose if it differs, or a comment.

C[C@H]1CN([C@@H](C)CO)C(=O)c2cccc(NS(=O)(=O)c3ccccc3)c2O[C@@H]1CN(C)C(=O)NC1CCCCC1	none (no result: Wnt act, MITF act, Env fusion inh)
CC(=O)N1[C@H](CO)[C@H](c2ccccc2)[C@@H]1CNC(=O)CN1CCOCC1	none (no result: Wnt act, MITF act, Env fusion inh)
CCOc1ccc(-n2c(SCC(=O)N3CCc4ccccc43)nnc2-c2c[nH]c3ccccc23)cc1	none (no result: MITF act)
CN(C)S(=O)(=O)c1ccc(C(=O)NCC[N+]2(C)CCCCCC2)o1	ERAP1 HTS inh 41 (no result: MITF act)
CCOC(=O)N(C)C[C@H]1OCc2ccccc2-c2ccccc2C(=O)N([C@H](C)CO)C[C@@H]1C	none (no result: Wnt act, MITF act, Env fusion inh)
COc1cc(/C=C/C(=O)OCC(=O)c2ccc3c(c2)NC(=O)CO3)ccc1OC(F)F	ERAP1 HTS inh 37 (no result: Env fusion inh)
O=C(Nc1ccc2ccccc2n1)c1ccccc1Br	Wnt act 35.1, esBAF inh 51.7
COc1ccc(-c2csc(NC(=O)c3ccoc3C)n2)cc1	MITF act 86 (no result: Cneo AK release, esBAF inh)
O=C(NNC(=O)c1ccccc1O)c1cccc(Br)c1	esBAF inh 45.7 (no result: MITF act)
Cc1nc(NC(C)C)c2cnn(CCc3ccccc3)c2n1	MITF act 97.7 (no result: Wnt act, ERAP1 HTS inh, Env fusion inh)
C[C@H]1CN([C@@H](C)CO)C(=O)c2cc(NS(=O)(=O)c3ccccc3)ccc2O[C@@H]1CN(C)Cc1ccc2c(c1)OCO2	none (no result: Wnt act, MITF act)
Cc1ccc2c(c1)-c1nc3ccccc3cc1C2=NC1CCCCC1	Wnt act 47.0 (no result: Cneo AK release, esBAF inh)
Cc1ccc(NC(=O)C2CCN(C(=O)c3cccs3)CC2)c(C)c1	ERAP1 HTS inh 34.1
c1ccc2c(c1)oc1c(Nc3ccc4c(c3)OCO4)ncnc12	Wnt act 33.5, esBAF inh 43.7 (no result: ERAP1 HTS inh, Env fusion inh)
Cc1ccc(C(=O)C[n+]2cc(-c3ccc(C)cc3)n3c2CCCCC3)cc1	Env fusion inh 68.0 (no result: Wnt act, ERAP1 HTS inh)
O=C1CN(c2ccccc2)C(=O)N1	none (no result: esBAF inh, MITF act)
CC(C)Sc1ncnc2c1oc1ccccc12	none (no result: Wnt act, ERAP1 HTS inh)
O=C(CSc1ccccn1)Nc1ccc2c(c1)OCO2	none (no result: esBAF inh, MITF act)
Cc1noc(C)c1S(=O)(=O)Nc1ccc2c(c1)C(=O)N([C@H](C)CO)C[C@@H](C)[C@H](CN(C)C(=O)Nc1cccc3ccccc13)OCCCC[C@@H](C)O2	none (no result: Wnt act, MITF act)
CCCCOP(=O)(c1ccc(N(C)C)cc1)C(O)c1ccc(N(C)C)cc1 (stereo unspecified)	none
COc1ccc([C@@H]2[C@@H]3C(=O)N(C(C)(C)C)C(=O)[C@@H]3[C@]3(Cc4ccccc4)C(=O)N(c4cccc(Cl)c4)C(=O)N23)cc1	Env fusion inh 80
COc1ccc2nc(Cl)cc(Cl)c2c1	none (no result: MITF act)
O=C(NCC1CCCO1)c1cc(-c2ccccc2)on1 (stereo unspecified)	none (no result: Wnt act, ERAP1 HTS inh, Env fusion inh)
CC1(Cc2ccccc2Cl)C(=O)Nc2cc(-c3ccccc3Cl)ccc21 (stereo unspecified)	none (no result: MITF act)
COc1ccc(/C(O)=C2/C(=O)C(=O)N(c3ccccn3)C2c2ccc(F)cc2)cc1 (stereo unspecified)	MITF act 84
Clc1ccc(OCc2nc(-c3ccccn3)no2)c(Br)c1	none (no result: MITF act)
COc1ccc([C@@H]2[C@@H]3C(=O)N(C(C)(C)C)C(=O)[C@@H]3[C@]3(Cc4ccc(Cl)cc4)C(=O)N(c4cccc(F)c4)C(=O)N23)cc1	Env fusion inh 107
COc1ccccc1-c1c(C(F)(F)F)oc2cc(OC(=O)c3ccc([N+](=O)[O-])cc3)ccc2c1=O	esBAF inh 66.7 (no result: Env fusion inh)
O=C(COc1ccc(F)cc1Br)N1CCc2ccccc21	Wnt act 72.3 (no result: ERAP1 HTS inh)
C[C@H](CO)N1C[C@H](C)[C@H](CN(C)C(=O)CN(C)C)Oc2ncc(C#Cc3ccccc3)cc2C1=O	none (no result: Wnt act, MITF act)
Fc1cccc2sc(Nc3nc4ccccc4s3)nc12	Wnt act 36.3, esBAF inh inconclusive (no result: ERAP1 HTS inh)
CO[C@H]1CN(C)C(=O)c2ccc(NC(=O)NC(C)C)cc2OC[C@H](C)N(Cc2ccccn2)C[C@H]1C	none (no result: Wnt act, MITF act)
CCC(=O)Nc1ccc2c(c1)C(=O)N(C)[C@@H]1CC[C@H](CC(=O)NC3CCCC3)O[C@@H]1CO2	none (no result: Wnt act, MITF act)
Oc1ccccc1-c1cc(C(F)(F)C(F)F)nc(-c2ccccc2)n1	none (no result: Wnt act, ERAP1 HTS inh)
N#Cc1c(NCc2ccccc2)ccnc1NCc1cccnc1	Env fusion inh 106.8 (no result: Wnt act, ERAP1 HTS inh, MITF act)
COc1cccc(Nc2nc(-c3sc(NC(=O)c4ccccc4)nc3C)cs2)c1	esBAF inh 51.6
